{"data": "Results collected from several papers", "note": "Compare with care: the assays were run in different laboratories."}
{"Structure (SMILES)": "C=CC(=O)ON=C1C=CC(=C(C#N)c2ccccc2)C=C1", "target or system": "Candidozyma auris", "test": "microbial growth, broth dilution", "conditions": "48 h", "measurement": "MIC", "result": "16 µg/mL"}
{"Structure (SMILES)": "CCOC(=O)C1=C(CCl)NC(=O)NC1c1ccc(F)cc1F (stereo not drawn)", "test": "DPPH scavenging", "measurement": "IC50", "result": "117 µM"}
{"Structure (SMILES)": "NCCCC(=O)Nc1ccccc1/N=c1\\cc(-c2ccc3c(c2)OCO3)oc2ccccc12", "target or system": "MCF7", "test": "cell growth or viability, CCK-8", "conditions": "1 µM", "measurement": "inhibition", "result": "10.2%"}
{"Structure (SMILES)": "O=C(C[C@@H](C(F)F)n1ccc(F)n1)N1CCC(O)(Cn2cnc3c(cnn3-c3ccc(F)cc3)c2=O)CC1", "target or system": "CAPAN-1", "test": "cell growth or viability, SRB", "conditions": "2.222 µM, 5 days", "measurement": "viability", "result": "19.8%"}
{"Structure (SMILES)": "N[C@@H](CO)C(=O)Nc1ccccc1/N=c1\\cc(-c2ccc3c(c2)OCO3)oc2ccccc12", "target or system": "MCF7", "test": "cell growth or viability, CCK-8", "conditions": "1 µM", "measurement": "inhibition", "result": "16.3%"}
{"Structure (SMILES)": "COc1cccc(C2NCCc3cc(O)c(O)cc32)c1 (stereo not drawn)", "test": "DPPH scavenging, absorbance", "conditions": "30 min, dark", "measurement": "IC50", "result": "18.2 µM"}
{"Structure (SMILES)": "C#CCON=C1C=CC(=C(C#N)c2ccccc2)C=C1", "target or system": "Candidozyma auris", "test": "microbial growth, broth dilution", "conditions": "48 h", "measurement": "MIC", "result": "32 µg/mL"}
{"Structure (SMILES)": "Oc1ccc(C2NCCc3cc(O)c(O)cc32)cc1O (stereo not drawn)", "test": "DPPH scavenging, absorbance", "conditions": "30 min, dark", "measurement": "IC50", "result": "8.14 µM"}
{"Structure (SMILES)": "CCOC(=O)C1=C(CSC2=NCCS2)NC(=O)NC1c1ccc(F)cc1 (stereo not drawn)", "test": "DPPH scavenging", "measurement": "IC50", "result": "157 µM"}
{"Structure (SMILES)": "CCCCCCCCCC1NCCc2cc(O)c(O)cc21 (stereo not drawn)", "test": "DPPH scavenging, absorbance", "conditions": "30 min, dark", "measurement": "IC50", "result": "62 µM"}
{"Structure (SMILES)": "CCOC(=O)C1=C(CSC2=NCCS2)NC(=O)NC1c1cccc(C)c1 (stereo not drawn)", "test": "DPPH scavenging", "measurement": "IC50", "result": "224 µM"}
{"Structure (SMILES)": "CCCCCCCCCCCCCCCCCC1NCCc2cc(O)c(O)cc21 (stereo not drawn)", "test": "DPPH scavenging, absorbance", "conditions": "30 min, dark", "measurement": "IC50", "result": "34.8 µM"}
{"Structure (SMILES)": "CCOC(=O)C1=C(CCl)NC(=O)NC1c1ccc(C(C)C)cc1 (stereo not drawn)", "test": "DPPH scavenging", "measurement": "IC50", "result": "243 µM"}
{"Structure (SMILES)": "C#CCOC(=O)ON=C1C=CC(=C(C#N)c2ccccc2)C=C1", "target or system": "Candidozyma auris", "test": "microbial growth, broth dilution", "conditions": "48 h", "measurement": "MIC", "result": "16 µg/mL"}
{"Structure (SMILES)": "CCOC(=O)C1=C(CSC2=NCCS2)NC(=O)NC1c1cccc(Cl)c1 (stereo not drawn)", "test": "DPPH scavenging", "measurement": "IC50", "result": "142 µM"}
{"Structure (SMILES)": "N#CC(=C1C=CC(=NOC(=O)OCc2ccccc2)C=C1)c1ccccc1", "target or system": "Candidozyma auris", "test": "microbial growth, broth dilution", "conditions": "48 h", "measurement": "MIC", "result": "64 µg/mL"}
{"Structure (SMILES)": "COc1ccc(C2NCCc3cc(O)c(O)cc32)cc1O (stereo not drawn)", "test": "DPPH scavenging, absorbance", "conditions": "30 min, dark", "measurement": "IC50", "result": "18.7 µM"}
{"Structure (SMILES)": "CCOC(=O)C1=C(CCl)NC(=O)NC1c1cccc(C)c1 (stereo not drawn)", "test": "DPPH scavenging", "measurement": "IC50", "result": "70.7 µM"}
{"Structure (SMILES)": "C[C@H](N)C(=O)Nc1ccccc1/N=c1\\cc(-c2ccc3c(c2)OCCO3)oc2c(N)cccc12", "target or system": "MCF7", "test": "cell growth or viability, CCK-8", "conditions": "1 µM", "measurement": "inhibition", "result": "7.27%"}
{"Structure (SMILES)": "CC(=O)ON=C1C=CC(=C(C#N)c2ccccc2)C=C1", "target or system": "Candidozyma auris", "test": "microbial killing, broth dilution", "conditions": "48 h", "measurement": "MFC", "result": "16 µg/mL"}
{"Structure (SMILES)": "CS(=O)(=O)NCCC(=O)Nc1ccccc1/N=c1\\cc(-c2ccc3nc(N)oc3c2)oc2ccccc12", "target or system": "MCF7", "test": "cell growth or viability, CCK-8", "conditions": "1 µM", "measurement": "inhibition", "result": "2%"}
{"Structure (SMILES)": "Oc1cc2c(cc1O)C(CCc1ccccc1)NCC2 (stereo not drawn)", "test": "DPPH scavenging, absorbance", "conditions": "30 min, dark", "measurement": "IC50", "result": "18 µM"}
{"Structure (SMILES)": "NCC(=O)Nc1ccccc1/N=c1\\cc(-c2ccc3c(c2)OCCO3)oc2cc(F)ccc12", "target or system": "MCF7", "test": "cell growth or viability, CCK-8", "conditions": "1 µM", "measurement": "inhibition", "result": "-2.78%"}
{"Structure (SMILES)": "CCOC(=O)C1=C(CCl)NC(=O)NC1c1ccc(OC)cc1 (stereo not drawn)", "test": "DPPH scavenging", "measurement": "IC50", "result": "150 µM"}
